Screens: PubChem BioAssay, several laboratories
Most compounds without a hit are left out; they make up all but 2.6% or so of the library.
SENP1 inh: blocks the human SENP1 SUMO protease catalytic domain | 360,000 tested, 0.21% active | inhibition, % at 10 µM | Q9P0U3 | recombinant SENP1 catalytic domain, CyPet-SUMO1-YPet FRET cleavage;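 active = inhibition at least 30% at 10 µM, raw YFP signal under a set limit, fluorescence ratio 0.5 to 1.5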;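 also: 0% = enzyme with DMSO and 100% = no enzyme wells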
Target sequence (Q9P0U3 419-644 limits assumed): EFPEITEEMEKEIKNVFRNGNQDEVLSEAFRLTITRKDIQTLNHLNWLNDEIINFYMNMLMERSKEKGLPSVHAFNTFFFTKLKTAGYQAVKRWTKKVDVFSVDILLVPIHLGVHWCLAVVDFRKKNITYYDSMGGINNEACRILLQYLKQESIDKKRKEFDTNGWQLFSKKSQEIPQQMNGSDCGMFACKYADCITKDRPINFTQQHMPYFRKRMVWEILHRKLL
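Compound: 10 µM single point, 0.5% DMSO; Test system: hSENP1 catalytic domain, recombinant; Timing: 50 min reaction at room temperature; Technique: FRET, CFP and YFP emission; Control set: no-enzyme wells low, DMSO-plus-enzyme wells high control.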
Platelet DG rel: modulates dense granule release in human platelets; human platelet-rich plasma, SFLLRN dense granule ATP release, luminescence; inhibition, %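 (compounds screened at 7.5 µM in platelet-rich plasma)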; 300,000 tested, 0.22% active; AID 1663;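 active = mean replicate score, as percent of positive control, at or above 50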
SENP8 block-1: inhibitors of human SENP8 protease; recombinant SENP8, Nedd8 substrate fluorescence; inhibition, % at 20 µM; 360,000 tested, 0.64% active; in the data active = inhibition mostly above about 40%, no sharp cut-off; inactive = mostly below about 27%
SENP7 block: blocks the human protease SENP7 | Q9BQF6 | recombinant SENP7, Z-RLRGG-aminoluciferin luminescence, 40 min | inhibition, % at 5 µM | 330,000 tested, 1.5% active | AID 434973;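 active = inhibition above about 50% at the single test dose, limit read from the data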;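 also: plate controls were DMSO with enzyme for no effect and no enzyme buffer wells for full effect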
Target sequence (Q9BQF6 706-1050 limits assumed): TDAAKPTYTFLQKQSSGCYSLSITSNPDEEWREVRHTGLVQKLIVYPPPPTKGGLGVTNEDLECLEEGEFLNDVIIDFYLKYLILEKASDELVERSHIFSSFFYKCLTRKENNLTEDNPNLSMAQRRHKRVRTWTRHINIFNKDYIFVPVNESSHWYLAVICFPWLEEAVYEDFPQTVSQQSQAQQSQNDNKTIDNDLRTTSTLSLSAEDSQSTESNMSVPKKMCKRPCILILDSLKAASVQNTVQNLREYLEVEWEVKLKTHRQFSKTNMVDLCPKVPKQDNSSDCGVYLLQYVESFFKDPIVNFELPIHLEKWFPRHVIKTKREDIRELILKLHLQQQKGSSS
SENP6 inh: blocks the human protease SENP6; 330,000 tested, 1.8% active; Q9GZR1; AID 2599; inhibition, % at 10 µM; Recombinant SENP6 catalytic domain, aminoluciferin luminescence;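 active = inhibition above about 50% at the single tested dose, limit read from the data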;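 also: plate controls were DMSO wells with enzyme for no effect and DMSO wells lacking enzyme for full effect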
SENP8 block-2: SENP8 protease inhibition | purified SENP8, Z-RLRGG-aminoluciferin cleavage, luminescence | inhibition, % at 10 µM | 330,000 tested, 1.2% active | AID 2540; in the data active = inhibition above about 50%
SENP8 inh conf: confirmation of human SENP8 protease inhibitors. shares compounds with SENP8 block-1. purified SENP8, Nedd8-AMC/pro-Nedd8 cleavage fluorescence, 30 min. inhibition, % at 25 µM. 1,400 tested, 15% active. AID 624319; in the data active = inhibition mostly above about 39%, no sharp cut-off; inactive = mostly below about 34%
The depositor's hits bear a star; nt = no result shown.

SMILES	SENP1 inh	Platelet DG rel	SENP8 block-1	SENP7 block	SENP6 inh	SENP8 block-2	SENP8 inh conf
CN(C)c1ccc(NC(=O)CSc2nc3c(c(=O)[nH]2)CCCC3)cc1	1	-1	45*	3	13	4	18
CC(=O)C1=C(C)NC(C)=C(C(C)=O)C1c1ccccc1	2	-1	41*	0	2	11	11
CC(=O)c1cccc(NS(=O)(=O)N2CCCCC2)c1	2	7	41*	-1	15	-3	4
O=C(NC1CCCCC1)C(c1ccccc1)N(C(=O)c1csnn1)C1CCCC1 (centres undefined)	0	-39	3	-4	-24	-3	nt
CCc1ccc(NC(=O)C(C)OC(=O)c2ccc(N3CCCC3)c([N+](=O)[O-])c2)cc1 (centres undefined)	5	0	16	10	1	1	nt
COc1c(O)cc(O)c2c(=O)cc(-c3ccccc3)oc12	4	nt	69*	-3	8	4	21
CSc1ccccc1NC(=S)Nc1cc(C)cc(C)c1	2	-1	15	-9	-18	-8	nt
C[N+](C)(C)C[C@H](O)CC(=O)[O-]	-1	1	45*	-3	-8	2	14
COc1ccc(-c2[nH][nH]c(=O)c2NC(=O)c2ccccn2)cc1	3	nt	42*	nt	nt	nt	31
Cc1noc(C)c1COc1ccccc1C(=O)NCCOc1ccccc1	2	nt	4	4	-7	-8	nt
CC1=NN(c2ccc(S(=O)(=O)O)cc2C)C(=O)C1	2	4	69*	2	6	-4	11
CCCCCCCCCCCCCCCC[n+]1cccc2ccccc21	2	nt	-41	7	-17	3	nt
CCN(N=O)c1ccc(C=C2C=Cc3ccccc32)cc1	15	nt	69*	nt	nt	nt	7
C[C@@H](OC(=O)c1[nH]cnc1C(=O)N1CCc2ccccc2C1)c1ccccc1	-1	nt	52*	4	6	6	86*
COc1ccc(C(=O)/C=C/c2ccc(C)cc2)c(OC(=O)c2ccc([N+](=O)[O-])cc2)c1	2	nt	43*	-12	27	10	-1
Cc1cc(Nc2ccccc2)c2c([N+](=O)[O-])cc(C)c(C)c2n1	-2	1	45*	6	7	4	2
Cc1cnc(NC(=O)CC2OC(=O)c3ccccc32)s1 (centres undefined)	-1	nt	-20	-3	0	-8	nt
COc1ccc(-c2csc(COC(=O)C(C)(C)C)n2)cc1	2	3	14	31	14	-4	nt
COc1ccc(NC(=O)Nc2cccc(OC)c2)cc1	2	10	6	-9	35	29	nt
O=C(NCCN1CCOCC1)c1cccc(NS(=O)(=O)c2ccc(Br)cc2)c1	1	24	10	10	-20	-5	nt
Cc1ccccc1C1=C/C(=C(\SS/C(C(=O)c2ccc(OCC(=O)O)c(Cl)c2Cl)=C2\C=C(c3ccccc3C)SS2)C(=O)c2ccc(OCC(=O)O)c(Cl)c2Cl)SS1	6	nt	41*	nt	nt	nt	56*
COc1ccc(Cn2c(N)c(C#N)c3nc4ccccc4nc32)cc1	-19	5	-269	-3	22	-4	nt
CCC(=O)NC(=S)Nc1ccc(NC(=O)c2ccc([N+](=O)[O-])cc2Cl)cc1	4	9	43*	1	5	7	8
Cc1cc(C)c(NC(=O)c2ccc(CN3CCc4ccccc4C3)cc2)c(C)c1	-2	-1	45*	8	11	-3	19
C=CCNC(=S)NN=C1CCC(c2ccccc2)CC1 (centres undefined)	1	17	45*	-3	10	15	18
SMILES	SENP1 inh	Platelet DG rel	SENP8 block-1	SENP7 block	SENP6 inh	SENP8 block-2	SENP8 inh conf
CCCn1nnc2ccccc2c1=O	-3	-3	24	3	-13	-4	nt
O=C(Nc1ccccc1F)c1ccc(CNS(=O)(=O)c2cccc(C(F)(F)F)c2)cc1	2	-5	48*	4	-2	4	7
COC(=O)C1=COC(OC2OC(CO)C(O)C(O)C2O)C2C1C=CC2(O)CO (centres undefined)	4	nt	41*	4	-19	-10	5
Cc1ccc(C(=O)NN2C(=O)C3C(C2=O)C2C=CC3C23CC3)cc1 (centres undefined)	2	6	0	2	-14	1	nt
C(=N\Nc1nncc2ccccc12)/c1ccccn1	3	35	29	20	44	23	nt
CCOc1ccc(N/C=C\C(=O)c2ccc3c(c2)OCO3)cc1	-22	-1	-175	-6	3	-6	nt
CCCC1CCC(=NNC(=O)CNc2ccc(OC)cc2)CC1 (centres undefined)	3	-2	59*	0	-7	0	13
COc1ccc(NS(=O)(=O)c2ccc(OC)c(NC(=O)CNC(=O)c3ccc(OC)cc3)c2)cc1	2	nt	5	10	1	1	nt
N#CCc1ccc(NC(=O)c2ccc(CN3CCc4ccccc4C3)cc2)cc1	1	3	59*	4	13	4	12
O=C(O)CC1c2ccccc2CCN1S(=O)(=O)c1ccc(F)cc1 (centres undefined)	2	1	8	-4	4	-9	nt
CCOc1ccccc1NC(=O)CNC(=O)CNC(=O)Cc1ccccc1	1	-2	9	1	13	1	nt
CC1CCN(c2ccccc2NC(=O)c2ccc([N+](=O)[O-])o2)CC1	1	-3	15	-14	0	-8	nt
COc1ccccc1C(=O)NCCc1c(C)[nH]c2c(C)ccc(F)c12	1	0	0	-1	6	-1	nt
COc1cc(OC)cc(C(=O)NC(=S)Nc2ccc(N3CCCC3)cc2)c1	2	11	43*	-2	3	-3	28
O=C(O/N=C\c1ccc(N2CCCCC2)c([N+](=O)[O-])c1)c1cccc(Cl)c1	1	-3	59*	7	1	-1	15
Cc1onc(-c2ccccc2Cl)c1-c1nc(-c2ccccn2)no1	-13	-9	41*	10	-1	1	11
CCOC(=O)c1ccc(NC(=O)CN2CCc3ccccc3C2)cc1	-4	-1	49*	-4	11	-4	47*
CCOc1cc(NC2CS(=O)(=O)CC2O)c(OCC)cc1NC(=O)c1ccccc1 (centres undefined)	-2	3	44*	5	12	8	32
O=C(NCc1ccc2c(c1)OCO2)c1ccc(CN2CCc3ccccc3C2)cc1	0	-12	42*	5	-17	0	13
FC(F)(F)c1ccc(CSc2ccccn2)cc1	0	11	14	-5	-8	-13	nt
CN(Cc1ccccc1Cl)C(=O)CCNC(=O)c1ccco1	1	nt	0	-12	-9	-8	nt
